Experimental data collected from several papers.
Protocols differ between the studies behind these lines.
CYP2C9: Cytochrome P450 2C9 (CYP2C9, Homo sapiens, UniProt P11712)
CYP2C8: Cytochrome P450 2C8 (CYP2C8, Homo sapiens, UniProt P10632)
ENAH: Protein enabled homolog (ENAH, UniProt Q8N8S7)
DPP4: Dipeptidyl peptidase 4 (DPP4, Homo sapiens, UniProt P27487)

| Compound | target | test | test system | conditions | quantity | result |
| --- | --- | --- | --- | --- | --- | --- |
| COc1cc(O)c2c(c1)C(=O)c1cc(C)cc(O)c1C2=O | CYP2C9 | enzyme activity, inhibitor | human, liver microsomes | pH 7.4 | Ki | 3.69 µM |
| Cn1nc2c(=O)n(C3CC3)cnc2c1[C@](O)(c1cnc(C(F)(F)F)c(Cl)c1)C(F)(F)F | CYP2C8 | enzyme activity, inhibitor | human, liver microsomes | pH 7.4 | IC50 | > 20 µM |
| C=C(F)C(=O)N1CCN(c2nc(OC[C@@H]3CCCN3C)nc3c2CCN(c2cccc4cccc(Cl)c24)C3)C[C@@H]1CC#N | CYP2C9 | enzyme activity, inhibitor | human, liver microsomes | – | Ki | 3.2 µM |
| CC[C@H](C)[C@H](NC(=O)[C@H](Cc1c[nH]cn1)NC(=O)[C@@H](N)CCC(=O)O)C(=O)N1CCC[C@H]1C(=O)N1CCC[C@H]1C(=O)N1CCC[C@H]1C(=O)N1CCC[C@H]1C(=O)N[C@@H](CCCNC(=N)N)C(=O)N1CCC[C@H]1C(=O)N1CCC[C@H]1C(=O)N[C@@H](CCCCN)C(=O)N[C@@H](CCCNC(=N)N)C(=O)O | ENAH | binding, FP | – | – | Kd | 13 µM |
| CO[C@]1(C(=O)N[C@@H](C)c2ccc(-n3cc(F)cn3)nc2)CC[C@H](c2nc(C)cc(Nc3cc(C)[nH]n3)n2)CC1 | CYP2C8 | enzyme activity, inhibitor | human, liver microsomes | – | Ki | 9.6 µM |
| CSCC[C@H](NC(=O)[C@H](CCC(=O)O)NC(=O)[C@H](CS)NC(=O)[C@H](CO)NC(=O)[C@H](CC(C)C)NC(=O)[C@H](CCC(=O)O)NC(=O)[C@@H](N)CCC(=O)O)C(=O)N[C@@H](CCC(=O)O)C(=O)NCC(=O)N[C@@H](CC(N)=O)C(=O)N[C@@H](CC(C)C)C(=O)N[C@@H](CCC(=O)O)C(=O)N[C@@H](Cc1c[nH]cn1)C(=O)N[C@@H](CC(C)C)C(=O)N1CCC[C@H]1C(=O)N1CCC[C@H]1C(=O)N1CCC[C@H]1C(=O)N1CCC[C@H]1C(=O)N[C@@H](CCSC)C(=O)N[C@@H](CCC(=O)O)C(=O)N[C@H](C(=O)N[C@@H](CC(C)C)C(=O)N[C@@H](CCSC)C(=O)N[C@@H](CC(=O)O)C(=O)N[C@@H](CCCCN)C(=O)N[C@@H](CO)C(=O)N[C@@H](Cc1ccccc1)C(=O)N[C@@H](C)C(=O)N[C@@H](CO)C(=O)N[C@@H](CC(C)C)C(=O)N[C@@H](CCC(=O)O)C(=O)N[C@@H](CO)C(=O)N1CCC[C@H]1C(=O)N[C@@H](CCC(=O)O)C(=O)N[C@@H](CO)C(=O)O)C(C)C | ENAH | binding, fluorescence | – | – | Kd | 3.1 µM |
| Cn1c(=O)cc(N2CCC(N)CC2)n(Cc2nc3ccc(Br)cc3c(=O)n2-c2cccc(F)c2)c1=O | DPP4 | enzyme activity, inhibitor | – | – | IC50 | 22.1 µM |
| CC[C@@](N)(c1cnc(C(F)(F)F)c(Cl)c1)c1c2ncn(C3CC3)c(=O)c2nn1C | CYP2C9 | enzyme activity, inhibitor | human, liver microsomes | pH 7.4 | IC50 | > 20 µM |
| Cn1c(=O)cc(N2CCC(N)CC2)n(Cc2nc3ccccc3c(=O)n2-c2ccc(F)c(Cl)c2)c1=O | DPP4 | enzyme activity, inhibitor | – | – | IC50 | 35.7 µM |
| Cn1nc2c(=O)n(C3CC3)ccc2c1[C@](O)(c1cnc(C(F)(F)F)c(Cl)c1)C(F)(F)F | CYP2C8 | enzyme activity, inhibitor | human, liver microsomes | pH 7.4 | IC50 | > 20 µM |
| CN(C)c1ncnc2c1ncn2[C@@H]1O[C@H](CCl)[C@@H](NC(=O)[C@H](CSC(c2ccccc2)c2ccccc2)NC(=O)OC(C)(C)C)[C@H]1O | Aminopeptidase N (ANPEP, Homo sapiens, UniProt P15144) | enzyme activity, inhibitor, fluorescence | – | – | IC50 | > 100 µM |
| Cn1c(=O)cc(N2CCC(N)CC2)n(Cc2nc3ccc(Br)cc3c(=O)n2-c2ccc(Br)cc2)c1=O | DPP4 | enzyme activity, inhibitor | – | – | IC50 | 11.2 µM |
| Cn1cncc1[C@@](N)(c1ccc(Cl)cc1)c1ccc2c(c1)c(-c1cccc(Cl)c1)cc(=O)n2C | CYP2C9 | enzyme activity, inhibitor | human, liver microsomes | – | Ki | 0.35 µM |
